Results taken from ChEMBL document CHEMBL1275591, “Cellular pharmacodynamics of the novel biaryloxazolidinone radezolid: studies with infected phagocytic and nonphagocytic cells, using Staphylococcus aureus, Staphylococcus epidermidis, Listeria monocytogenes, and Legionella pneumophila” (Antimicrob Agents Chemother, 2010).
Values after ≈ are worked out from the molar mass of the structure shown.

Key:
Listeria monocytogenes = assay: Antimicrobial activity against Listeria monocytogenes infected in THP1 cells after 24 hrs; assay type: functional, organism-based; settings: THP-1, 24 h
Summary of the method: (§1)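 Bacteria were phagocytosed by human THP-1 macrophage-like cells, then exposed to a range of drug concentrations for a fixed time: 24 h for S. aureus, S. epidermidis and L. monocytogenes, 48 h for L. pneumophila. Change in CFU versus the initial inoculum was fitted with a sigmoidal curve to give Emin, Emax (relative maximal efficacy), EC50 and static concentration (Cs).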

Legionella pneumophila [1] = assay: Antimicrobial activity against Legionella pneumophila ATCC 33153 after 48 hrs; assay type: functional; settings: ATCC 33153, 48 h
[2] = Ratio of drug level for cellular to extracellular region of Staphylococcus aureus infected human Calu3 cells at 4 mg/liter after 2 hrs; assay type: ADME, cell-based; settings: calu-3, 2 h
Summary of the method: (§2)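 Cells were exposed to [14C]radezolid for 2 or 24 h. Cell-associated drug in lysates was measured by liquid scintillation counting (detection limit 0.003 mg/liter; linear 0.01–0.78 mg/liter). Content was normalised to cell protein (Lowry). It was converted to apparent cellular concentration at 5 μl per mg protein and expressed relative to the extracellular concentration.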

Staphylococcus aureus [3] = assay: Bacteriostatic activity against linezolid-susceptible Staphylococcus aureus SA238 infected in THP1 cells at pH 7.4 after 24 hrs; assay type: functional, THP-1
Staphylococcus aureus [4] = assay: Antimicrobial activity against linezolid-susceptible Staphylococcus aureus SA040 infected in THP1 cells after 24 hrs; assay type: functional, organism-based; settings: SA040, THP-1, 24 h; summary of the method: as §1
Staphylococcus aureus [5] = assay: Antimicrobial activity against linezolid-resistant Staphylococcus aureus SA238L infected in THP1 cells assessed as log reduction in bacterial count after 24 hrs; assay type: functional, THP-1; summary of the method: as §1
Staphylococcus aureus [6] = assay: Bacteriostatic activity against linezolid-susceptible Staphylococcus aureus SA238 infected in Calu-3 cells after 24 hrs; assay type: functional
Summary of the method: (§3)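 Adherent nonphagocytic cells were infected at 5 × 10^7 to 1 × 10^8 bacteria/ml with 2 h phagocytosis. Cells used: Calu-3 bronchial epithelium grown in uncoated flasks, neonatal foreskin keratinocytes on collagen-coated wells, primary human osteoblasts, and primary rat embryo fibroblasts. Antibiotic was then given over a concentration range for 24 h. Cs came from a sigmoidal fit of CFU change.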

Staphylococcus aureus [7] = assay: Bacteriostatic activity against Staphylococcus aureus infected in THP1 cells after 24 hrs; assay type: functional, THP-1; summary of the method: as §1
Staphylococcus aureus [8] = assay: Antimicrobial activity against linezolid-susceptible Staphylococcus aureus ATCC 33591 infected in THP1 cells after 24 hrs; assay type: functional, organism-based; settings: ATCC 33591, THP-1, 24 h; summary of the method: as §1
Staphylococcus aureus [9] = assay: Bacteriostatic activity against linezolid-susceptible Staphylococcus aureus SA238 infected in human epidermal keratinocytes cells after 24 hrs; assay type: functional; summary of the method: as §3
[10] = Ratio of drug level for cellular to extracellular region of Staphylococcus aureus infected human osteoblast at 4 mg/liter after 24 hrs; assay type: ADME, cell-based; summary of the method: as §2
Staphylococcus aureus [11] = assay: Bacteriostatic activity against linezolid-resistant Staphylococcus aureus SA238L infected in human epidermal keratinocytes cells after 24 hrs; assay type: functional; summary of the method: as §3
Staphylococcus aureus [12] = assay: Antimicrobial activity against methicillin-susceptible Staphylococcus aureus ATCC 25923 after 24 hrs; assay type: functional; settings: ATCC 25923, 24 h
Staphylococcus aureus [13] = assay: Antimicrobial activity against linezolid-susceptible Staphylococcus aureus NRS384 infected in THP1 cells assessed as log reduction in bacterial count after 24 hrs; assay type: functional, THP-1; summary of the method: as §1
Staphylococcus aureus [14] = assay: Antimicrobial activity against hospital acquired methicillin-resistant Staphylococcus aureus SA238 after 24 hrs; assay type: functional; settings: SA238, 24 h
Staphylococcus aureus [15] = assay: Antimicrobial activity against linezolid-susceptible Staphylococcus aureus SA040 infected in THP1 cells assessed as log reduction in bacterial count after 24 hrs; assay type: functional, THP-1; summary of the method: as §1
[16] = tested on: Staphylococcus epidermidis; assay: Bacteriostatic activity against Staphylococcus epidermidis infected in THP1 cells after 24 hrs; assay type: functional, THP-1; summary of the method: as §1
Staphylococcus aureus [17] = assay: Antimicrobial activity against linezolid-resistant Staphylococcus aureus SA238L infected in Calu-3 cells assessed as log reduction in bacterial count after 24 hrs; assay type: functional
Summary of the method: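 S. aureus was internalized by adherent nonphagocytic cells: Calu-3, HUVEC, keratinocytes on collagen-coated wells, osteoblasts, or rat embryo fibroblasts. Inoculum was 5 × 10^7 to 1 × 10^8 bacteria/ml with 2 h phagocytosis (HUVEC: 2 × 10^6/ml, 1 h). Cells were then exposed to graded drug concentrations for 24 h. CFU change versus the original inoculum was fitted sigmoidally for Emax and Cs.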

Staphylococcus aureus [18] = assay: Bacteriostatic activity against linezolid-susceptible Staphylococcus aureus ATCC 33591 infected in THP1 cells after 24 hrs; assay type: functional, THP-1
Summary of the method: (§4)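 Human THP-1 myelomonocytic (macrophage-like) cells infected with S. aureus, then exposed 24 h to a range of antibiotic concentrations. CFU change was measured against the initial inoculum. A sigmoidal dose-response curve was fitted to give Emin, Emax and EC50, and the apparent static concentration (Cs) was taken from the fit.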

Staphylococcus aureus [19] = assay: Antimicrobial activity against linezolid-susceptible Staphylococcus aureus ATCC 25923 infected in THP1 cells after 24 hrs; assay type: functional, organism-based; settings: ATCC 25923, THP-1, 24 h; summary of the method: as §1
THP-1 [20] = assay: Ratio of drug level for cellular to extracellular region of Staphylococcus aureus infected human THP-1 cells at 4 mg/liter after 24 hrs; assay type: ADME, cell-based; settings: thp-1, 24 h; summary of the method: as §2
Legionella pneumophila [21] = assay: Bacteriostatic activity against Legionella pneumophila ATCC 33153 infected in THP1 cells after 48hrs; assay type: functional, THP-1; summary of the method: as §1
Staphylococcus aureus [22] = assay: Bacteriostatic activity against linezolid-susceptible Staphylococcus aureus ATCC 25923 infected in THP1 cells after 24 hrs; assay type: functional, THP-1; summary of the method: as §4
Staphylococcus aureus [23] = assay: Antimicrobial activity against Staphylococcus aureus infected in THP1 cells after 24 hrs; assay type: functional, organism-based; settings: THP-1, 24 h; summary of the method: as §1
Staphylococcus aureus [24] = assay: Antimicrobial activity against linezolid-susceptible Staphylococcus aureus ATCC 33591 infected in THP1 cells assessed as log reduction in bacterial count after 24 hrs; assay type: functional, THP-1; summary of the method: as §1
Staphylococcus aureus [25] = assay: Antimicrobial activity against linezolid-susceptible Staphylococcus aureus SA238 infected in THP1 cells after 24 hrs; assay type: functional, organism-based; settings: SA238, THP-1, 24 h; summary of the method: as §1
THP-1 [26] = assay: Ratio of drug level for cellular to extracellular region of Staphylococcus aureus infected human THP-1 cells at 4 mg/liter after 2 hrs; assay type: ADME, cell-based; settings: thp-1, 2 h; summary of the method: as §2
[27] = Ratio of drug level for cellular to extracellular region of Staphylococcus aureus infected human Calu3 cells at 4 mg/liter after 24 hrs; assay type: ADME, cell-based; settings: calu-3, 24 h; summary of the method: as §2
[28] = tested on: Staphylococcus epidermidis; assay: Antimicrobial activity against Staphylococcus epidermidis SA362 after 24 hrs; assay type: functional; settings: SA362, 24 h
Staphylococcus aureus [29] = assay: Bacteriostatic activity against linezolid-susceptible Staphylococcus aureus NRS18 infected in THP1 cells after 24 hrs; assay type: functional, THP-1; summary of the method: as §4
Legionella pneumophila [30] = assay: Antimicrobial activity against Legionella pneumophila ATCC 33153 infected in THP1 cells after 48hrs; assay type: functional, organism-based; settings: ATCC 33153, THP-1, 48 h; summary of the method: as §1
[31] = Ratio of drug level for cellular to extracellular region of Staphylococcus aureus infected human osteoblast at 4 mg/liter after 2 hrs; assay type: ADME, cell-based; summary of the method: as §2
Staphylococcus aureus [32] = assay: Antimicrobial activity against linezolid-resistant Staphylococcus aureus SA040L infected in THP1 cells after 24 hrs; assay type: functional, organism-based; settings: THP-1, 24 h; summary of the method: as §1
Staphylococcus aureus [33] = assay: Bacteriostatic activity against linezolid-resistant Staphylococcus aureus SA238L infected in rat fibroblast cells after 24 hrs; assay type: functional; summary of the method: as §3
Staphylococcus aureus [34] = assay: Antimicrobial activity against linezolid-susceptible Staphylococcus aureus NRS18 infected in THP1 cells after 24 hrs; assay type: functional, organism-based; settings: NRS18, THP-1, 24 h; summary of the method: as §1
Staphylococcus aureus [35] = assay: Antimicrobial activity against linezolid-susceptible Staphylococcus aureus SA238 infected in THP1 cells assessed as log reduction in bacterial count after 24 hrs; assay type: functional, THP-1; summary of the method: as §1
Staphylococcus aureus [36] = assay: Bacteriostatic activity against linezolid-susceptible Staphylococcus aureus SA238 infected in THP1 cells after 24 hrs; assay type: functional, THP-1; summary of the method: as §4

Compound: CC(=O)NC[C@H]1CN(c2ccc(-c3ccc(CNCc4cnn[nH]4)cc3)c(F)c2)C(=O)O1 [RADEZOLID]
- EC50 (Listeria monocytogenes): 0.04 µg/mL (≈ 0.0912 µM)
- MIC (Legionella pneumophila [1]): 0.5 µg/mL (≈ 1.14 µM)
- Ratio [2]: 8.5
- Activity (Staphylococcus aureus [3]): 1.04 mg/L
- EC50 (Staphylococcus aureus [4]): 0.09 µg/mL (≈ 0.205 µM)
- log10cfu (Staphylococcus aureus [5]): -0.77
- Activity (Staphylococcus aureus [6]): 0.6 mg/L
- Activity (Staphylococcus aureus [7]): 0.91 mg/L
- EC50 (Staphylococcus aureus [8]): 0.12 µg/mL (≈ 0.274 µM)
- Activity (Staphylococcus aureus [9]): 0.6 mg/L
- Ratio [10]: 9.7
- Activity (Staphylococcus aureus [11]): 0.6 mg/L
- MIC (Staphylococcus aureus [12]): 0.25 µg/mL (≈ 0.57 µM)
- log10cfu (Staphylococcus aureus [13]): -0.61
- MIC (Staphylococcus aureus [14]): 0.5 µg/mL (≈ 1.14 µM)
- log10cfu (Staphylococcus aureus [15]): -0.96
- Activity [16]: 0.03 mg/L
- log10cfu (Staphylococcus aureus [17]): 0.6
- Activity (Staphylococcus aureus [18]): 0.56 mg/L
- EC50 (Staphylococcus aureus [19]): 0.24 µg/mL (≈ 0.547 µM)
- Ratio (THP-1 [20]): 9.8
- Activity (Legionella pneumophila [21]): 0.36 mg/L
- Activity (Staphylococcus aureus [22]): 0.91 mg/L
- EC50 (Staphylococcus aureus [23]): 0.24 µg/mL (≈ 0.547 µM)
- log10cfu (Staphylococcus aureus [24]): -0.56
- EC50 (Staphylococcus aureus [25]): 0.16 µg/mL (≈ 0.365 µM)
- Ratio (THP-1 [26]): 9.3
- Ratio [27]: 8.3
- MIC [28]: 0.25 µg/mL (≈ 0.57 µM)
- Activity (Staphylococcus aureus [29]): 0.28 mg/L
- EC50 (Legionella pneumophila [30]): 0.47 µg/mL (≈ 1.07 µM)
- Ratio [31]: 9.8
- EC50 (Staphylococcus aureus [32]): 0.14 µg/mL (≈ 0.319 µM)
- Activity (Staphylococcus aureus [33]): 0.6 mg/L
- EC50 (Staphylococcus aureus [34]): 0.09 µg/mL (≈ 0.205 µM)
- log10cfu (Staphylococcus aureus [35]): -0.79
- Activity (Staphylococcus aureus [36]): 0.56 mg/L
